FAS TE block = FAS thioesterase (human) inhibition. 360,000 compounds, 0.67% hits. recombinant FAS-TE, OMFH fluorogenic substrate, fluorescence endpoint. inhibition, % at 15 µM. AID 602261. P49327;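 active means compounds whose normalised, plate-corrected inhibition of enzyme fluorescence in the single-dose primary screen is 50% or more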;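 further: 0% = DMSO with enzyme and 100% = substrate without enzyme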
Target sequence (P49327 whole entry, looked up): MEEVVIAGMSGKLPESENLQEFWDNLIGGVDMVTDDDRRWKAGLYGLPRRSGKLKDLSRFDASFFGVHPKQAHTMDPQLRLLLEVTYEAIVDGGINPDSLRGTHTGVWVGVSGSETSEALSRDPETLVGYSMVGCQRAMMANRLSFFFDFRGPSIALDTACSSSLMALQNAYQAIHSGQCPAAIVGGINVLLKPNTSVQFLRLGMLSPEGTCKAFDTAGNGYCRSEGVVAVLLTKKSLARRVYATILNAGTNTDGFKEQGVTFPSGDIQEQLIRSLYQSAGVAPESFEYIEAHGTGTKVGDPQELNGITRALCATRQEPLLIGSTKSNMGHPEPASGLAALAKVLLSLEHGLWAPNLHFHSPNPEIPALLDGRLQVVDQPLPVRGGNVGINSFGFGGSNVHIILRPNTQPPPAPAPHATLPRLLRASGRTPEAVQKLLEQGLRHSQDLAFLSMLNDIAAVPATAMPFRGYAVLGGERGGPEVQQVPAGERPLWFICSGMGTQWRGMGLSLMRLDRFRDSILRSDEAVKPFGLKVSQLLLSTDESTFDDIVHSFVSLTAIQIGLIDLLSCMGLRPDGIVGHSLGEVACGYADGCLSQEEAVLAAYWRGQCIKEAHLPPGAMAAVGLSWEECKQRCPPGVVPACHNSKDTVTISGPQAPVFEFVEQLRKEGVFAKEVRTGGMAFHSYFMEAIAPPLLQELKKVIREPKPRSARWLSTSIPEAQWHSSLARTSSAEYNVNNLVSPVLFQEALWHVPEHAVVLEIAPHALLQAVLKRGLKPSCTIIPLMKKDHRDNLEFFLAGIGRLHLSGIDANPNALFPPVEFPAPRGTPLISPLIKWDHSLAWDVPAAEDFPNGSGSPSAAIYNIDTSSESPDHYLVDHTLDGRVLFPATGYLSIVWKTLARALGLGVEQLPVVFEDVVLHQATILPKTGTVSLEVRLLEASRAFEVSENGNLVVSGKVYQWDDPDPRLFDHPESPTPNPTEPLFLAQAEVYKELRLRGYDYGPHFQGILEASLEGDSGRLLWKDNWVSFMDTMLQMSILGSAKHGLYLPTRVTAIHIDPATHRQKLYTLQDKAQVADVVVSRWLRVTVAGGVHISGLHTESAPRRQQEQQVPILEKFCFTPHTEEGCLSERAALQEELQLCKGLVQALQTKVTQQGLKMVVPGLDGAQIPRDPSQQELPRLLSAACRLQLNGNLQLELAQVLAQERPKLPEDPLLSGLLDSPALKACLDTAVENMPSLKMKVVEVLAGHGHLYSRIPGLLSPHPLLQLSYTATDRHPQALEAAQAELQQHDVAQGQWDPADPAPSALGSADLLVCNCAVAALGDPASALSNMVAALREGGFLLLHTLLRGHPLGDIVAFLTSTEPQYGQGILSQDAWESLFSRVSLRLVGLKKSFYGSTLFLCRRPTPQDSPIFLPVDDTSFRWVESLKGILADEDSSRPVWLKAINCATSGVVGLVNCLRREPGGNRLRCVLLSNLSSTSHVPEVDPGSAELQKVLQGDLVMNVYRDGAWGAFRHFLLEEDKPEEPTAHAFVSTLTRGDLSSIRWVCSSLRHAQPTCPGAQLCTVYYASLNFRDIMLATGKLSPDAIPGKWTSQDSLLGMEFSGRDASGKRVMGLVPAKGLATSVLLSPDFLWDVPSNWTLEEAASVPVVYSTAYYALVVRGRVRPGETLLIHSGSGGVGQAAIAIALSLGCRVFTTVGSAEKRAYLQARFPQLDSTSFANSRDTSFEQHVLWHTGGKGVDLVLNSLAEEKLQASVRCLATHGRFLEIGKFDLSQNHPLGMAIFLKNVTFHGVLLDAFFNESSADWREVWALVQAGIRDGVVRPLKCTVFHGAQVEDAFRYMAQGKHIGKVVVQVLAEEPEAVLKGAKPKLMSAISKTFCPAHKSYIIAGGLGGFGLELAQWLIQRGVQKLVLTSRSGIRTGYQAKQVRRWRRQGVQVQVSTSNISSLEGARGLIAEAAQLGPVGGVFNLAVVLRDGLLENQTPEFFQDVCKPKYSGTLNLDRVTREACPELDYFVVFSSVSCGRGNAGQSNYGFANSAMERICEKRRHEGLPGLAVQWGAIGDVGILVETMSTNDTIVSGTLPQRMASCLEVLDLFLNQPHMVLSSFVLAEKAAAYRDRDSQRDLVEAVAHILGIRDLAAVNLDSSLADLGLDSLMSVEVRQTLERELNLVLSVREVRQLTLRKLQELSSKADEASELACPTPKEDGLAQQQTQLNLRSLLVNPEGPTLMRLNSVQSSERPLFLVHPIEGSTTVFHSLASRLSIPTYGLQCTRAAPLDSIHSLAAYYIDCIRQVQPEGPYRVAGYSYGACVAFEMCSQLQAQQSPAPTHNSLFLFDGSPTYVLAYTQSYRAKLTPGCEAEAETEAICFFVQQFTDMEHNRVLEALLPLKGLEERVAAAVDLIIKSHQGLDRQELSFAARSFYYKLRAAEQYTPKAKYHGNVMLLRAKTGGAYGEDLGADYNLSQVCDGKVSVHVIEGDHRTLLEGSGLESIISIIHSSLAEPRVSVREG
SENP1 inh = SENP1 (human) catalytic domain inhibition | Q9P0U3 | recombinant SENP1 catalytic domain, CyPet-SUMO1-YPet FRET cleavage | inhibition, % at 10 µM | 360,000 compounds, 0.21% hits | AID 624204;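 active means inhibition at least 30% at 10 µM, raw YFP signal under a set limit, fluorescence ratio 0.5 to 1.5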;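 further: 0% = enzyme with DMSO and 100% = no enzyme wells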
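Compound: 10 µM single point, 0.5% DMSO; Test system: hSENP1 catalytic domain, recombinant; Timing: 50 min reaction at room temperature; Technique: FRET, CFP and YFP emission; Control set: no-enzyme wells low, DMSO-plus-enzyme wells high control.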
NR3A LBD binder = NR3A (human) ligand-binding domain modulation; NR3A LBD differential scanning fluorimetry, Tm shift; 0% = protein alone, 100% = glycine-bound protein; 340,000 compounds, 2.5% hits; Tm shift relative to glycine control, % at 25 µM;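 active means melting temperature shift of at least 10% of the positive control shift, at one fixed dose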
H9c2 protect = modulators protecting cardiomyocytes from myocardial damage. H9c2 cardiomyocytes, H2O2 injury protection, ATPLite, 2 h. protection from H2O2 cell death, % at 20 µM. 360,000 compounds, 0.63% hits;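 active means compounds giving at least 50% protection of heart cells from peroxide-induced death in the single-dose screen, raw or plate-pattern-corrected value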;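 further: 0% = DMSO wells with peroxide and 100% = DMSO wells without peroxide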
Arr AP2 block = human beta-arrestin and AP2 interaction inhibition; AID 504490; inhibition, % at 10 µM; FITC-arrestin peptide / GST-AP2 beads, flow cytometry; AP2 beta2 appendage carries R879A mutation; 340,000 compounds, 0.31% hits;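 active means inhibition above a set limit, near 3 SD of compounds lacking own fluorescence, cut at about 54% in these data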;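 further: plate controls were DMSO wells for no effect and 5 µM unlabelled arrestin peptide for full effect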
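test system = AP2 appendage R879A on GSH beads | buffer or medium = PBS plus Tween 20 (0.05%) and BSA (0.1%) | incubation = 12 min plus 1 h, RT | detection = bead flow cytometry, FITC channel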
iPSC survival up = enhancers of human iPSC single-cell survival | hiPSC single-cell survival, ATPlite luminescence; 100% = ROCK inhibitor wells, 0% = DMSO | 360,000 compounds, 0.044% hits | AID 602274 | survival enhancement, % at 20 µM; in the data active means survival enhancement above about 18%;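 further: cells exposed to compounds for 16 hours before the ATP read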
FAS-TE conf = FAS thioesterase (human) inhibition, confirmation; shares compounds with FAS TE block; recombinant FAS-TE, OMFH fluorogenic substrate, fluorescence; inhibition, % at 15 µM; 2,300 compounds, 45% hits;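 active means compounds inhibiting the enzyme by at least 50% at 15 µM in any one of the replicates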;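 further: 0% = enzyme with DMSO only and 100% = wells lacking enzyme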
Starred values were filed as active, the others as inactive; . = no result given. Only some compounds are listed: those with a hit (about 4% of all), similar ones and a draw of the others.

SMILES	FAS TE block	SENP1 inh	NR3A LBD binder	H9c2 protect	Arr AP2 block	iPSC survival up	FAS-TE conf
O=S(=O)(Nc1cccc(-c2ccc(N3CCCCCC3)nn2)c1)c1ccccc1Cl	50*	-2	7	-4	17	-1	11
CC(C)COc1ccc(C(=O)N/C(=C\c2cccc([N+](=O)[O-])c2)C(=O)O)cc1	62*	-1	-1	12	-8	0	77*
CC1(Cc2cccc(C#N)c2)C(=O)Nc2c(Cl)cccc21 (centres undefined)	-3	-1	.	-1	.	7	.
C[C@@]12C(=O)Nc3ccc(Cl)cc3C(=O)N1[C@H]1c3cc(Br)ccc3OC[C@@H]1[C@@H]2c1ccccc1	91*	-4	-3	-2	43	0	33
O=C(NCCc1ccccc1)/C(=C\c1cccc([N+](=O)[O-])c1)NC(=O)c1ccco1	83*	-4	-1	11	-2	0	77*
CN(Cc1ccccc1)C(=O)c1ccc(NC(=O)Cc2ccc(NC(=O)C3CCCN(C(=O)C4CCC4)C3)cc2)cc1 (centres undefined)	-3	1	-1	-12	2	-1	.
CCc1nnc(NC(=O)CCN2C(=O)c3ccccc3C2=O)s1	-8	1	-2	5	2	2	.
CC(C)(C)OC(=O)NCc1ccc(CNC(=O)c2[nH]cnc2C(=O)NC2CCN(C(=O)OC(C)(C)C)CC2)cc1	54*	2	-8	45	-8	0	40
CCCC(=O)Nc1cccc(-c2cn3cccnc3n2)c1	-6	-3	1	6	10	0	.
COc1cc(NC(=O)CCC2CCCC2)cc(-n2cnnn2)c1	60*	1	-5	-7	1	-3	12
COc1ccc(OCC(=O)NS(=O)(=O)c2ccc(Cl)cc2)cc1	-6	-1	0	-5	-2	0	.
O=C(NCc1ccc(C(F)(F)F)cc1)C1CC(c2c(Cl)cccc2Cl)=NO1 (centres undefined)	55*	2	-15	-11	5	0	55*
O=C(CSc1nc2nc3c(cc2c(=O)n1-c1ccccc1)CCCC3)Nc1cccc2ccccc12	63*	-25	-2	-4	4	1	17
COC(=O)c1ccc(NC(=O)c2nc(S(=O)(=O)Cc3cccc(C)c3)ncc2Cl)cc1	55*	2	-9	-15	1	19	29
C=CCn1c(SCc2cc([N+](=O)[O-])cc3c2OCOC3)nc2cc(C(=O)O)ccc2c1=O	83*	2	0	16	5	0	77*
O=C(NCc1ccccc1)C1C(c2ccccc2)=Nc2ccccc2N1C(=O)c1cccnc1 (centres undefined)	.	1	.	.	.	.	.
COC(=O)C1=C(C(=O)OC)[C@]2([C@H]3CCCCN[C@@H](Cc4ccccc4)C(=O)N3Cc3ccccc3)C=C[C@H]1O2	75*	0	1	-3	7	-2	11
COc1ccc2nc(NC(=O)c3ccc([N+](=O)[O-])o3)sc2c1	58*	-9	2	-17	-6	0	51*
CCCC(c1nnnn1CCOC)N1CCN(Cc2ccccc2)CC1 (centres undefined)	-17	2	0	3	9	1	.
COc1ccc(C(O)c2nc(-c3ccncc3)cs2)cc1 (centres undefined)	-12	-1	.	-30	.	0	.
C[C@]1(C(=O)NCc2cc(F)cc(C(F)(F)F)c2)C=C[C@@H](Cc2ccccc2)N1C(=O)c1ccccc1	68*	1	-6	-1	28	0	23
c1ccc(Nc2nc(-c3ccncc3)nc3ccccc23)cc1	-10	-15	-9	-9	12	-1	.
COC(=O)C1CCN(C(=O)COC(=O)c2cc([N+](=O)[O-])ccc2N2CCOCC2)CC1	69*	2	-1	-5	24	3	71*
CCCCn1c(=NC(=O)c2cccnc2)c(C(=O)OCC)cc2c(=O)n3ccccc3nc21	31	-23	-3	23	0	-1	.
O=C1c2ccc(-c3ccc(Cl)c(C(F)(F)F)c3)cc2S(=O)(=O)c2cccc(C(=O)N3CCN(c4ccc(Cl)cn4)CC3)c21	67*	8	0	3	0	-1	2
SMILES	FAS TE block	SENP1 inh	NR3A LBD binder	H9c2 protect	Arr AP2 block	iPSC survival up	FAS-TE conf
CCc1ccc(S(=O)(=O)c2nnn3c2nc(N2CCOCC2)c2ccccc23)cc1	60*	2	-3	2	39	0	36*
COc1ccc(C(=O)NCCNc2ncc(C(F)(F)F)cc2Cl)cc1[N+](=O)[O-]	53*	-2	-4	3	-8	0	47*
O=C1c2ccccc2C(=O)N1CCCCN(C(=O)c1ccc([N+](=O)[O-])cc1)c1ccc(Cl)cc1	-45	0	3	-2	5	-1	.
O=C(Nc1ccc(F)c([N+](=O)[O-])c1)C(=O)c1c(O)[nH]c2ccccc12	48	-1	-8	-6	-8	0	.
CCOc1ccccc1NC(=O)c1nc(S(=O)(=O)Cc2ccccc2)ncc1Cl	60*	2	2	-16	1	12	59*
Cc1cc(OCC(=O)Nc2c(C(C)C)cccc2C(C)C)no1	-4	-23	.	-3	.	1	.
Cc1cccc(C)c1NC(=S)N=Nc1c(O)n(C)c2ccc(S(=O)(=O)N3CCOCC3)cc12	76*	1	-2	29	-1	-2	31
COc1ccc(S(=O)(=O)N2CCOCC2)cc1NC(=O)c1cccc2c(=O)c(C)c(-c3ccccc3)oc12	93*	-1	-2	71*	6	0	27
O=C1c2ccccc2NC(c2ccc(Cl)cc2Cl)N1Cc1ccccc1 (centres undefined)	19	1	-9	-14	-5	-1	.
O=C(NCCCc1ccccc1)c1ccc([N+](=O)[O-])cc1Cl	84*	0	0	-3	13	3	88*
O=C(CCCN1C(=O)C(=Cc2ccc3c(c2)OCO3)SC1=S)Nc1ccc(C(=O)O)c(O)c1	20	-27	.	-10	.	8	.
Cn1c(=O)c2[nH]c(COc3ccc(C(C)(C)C)cc3)nc2n(C)c1=O	69*	0	-3	-21	4	-1	70*
CCCNC(=O)C1(C)CCCN(C(=O)COc2ccc(Cl)cc2Cl)C1 (centres undefined)	-4	2	.	-1	.	-2	.
O=C(NCc1cccnc1)c1cc(C2CCCCN2S(=O)(=O)Cc2ccccc2)on1 (centres undefined)	-4	2	.	-6	.	1	.
CC(C)c1ccc(S(=O)(=O)N2CCC(C(=O)N3CCN(c4cccc(Cl)c4)CC3)CC2)cc1	34	1	-1	-22	-8	0	.
O=C(N/N=C/c1ccccc1)NC1CCCCC1	8	1	-1	-4	4	0	.

Compound activity from PubChem.
